According to ChEMBL document CHEMBL4513216, “Probing the Open Global Health Chemical Diversity Library for Multistage-Active Starting Points for Next-Generation Antimalarials” (ACS Infect Dis, 2020):

assay: Toxicity liver stage against HepG2, at 10uM; assay type: cell-based; parameters: test concentration 10 uM, cell line HepG2-A16-CD81EGFP; conditions: human, HepG2-A16-CD81EGFP cells; read-out: INHIBITION
Procedure, shortened: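 Uninfected HepG2-A16-CD81EGFP cells, 3 × 10^3 per well, 1536-well, plated on prespotted compound at 10 μM final, parasite-free screening media added to match infected plates; puromycin 10 μM positive, DMSO 0.5% negative; run in parallel with 48 h PbLuc assay at 37 °C, 5% CO2; viability by CellTiter-Glo luminescence, normalized to controls.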

Compound | cytotoxicity at 10 µM
O=C1CN(Cc2ccc(-c3ccccc3C(=O)O)cc2)CCN1 | -1.88%
Cc1ccccc1CNC(=O)c1ccccc1-n1cnc(CN)c1 | -7.22%
O=C(c1ccoc1)N1CCO[C@@H]2CNC[C@@H]21 | -99.9%
COc1cc(C)ccc1OCCC(=O)N1CCCC1Cn1cccn1 (centres undefined) | -7.81%
COc1cc(CNC(=O)c2cc(Cl)ccc2F)ccn1 | -2.69%
O=C1NCCN1C1CCN(Cc2ccccn2)CC1 | 4.08%
CN(Cc1cnn(C)c1)C(=O)CN1CCCC1Cn1cncn1 (centres undefined) | 12.6%
CC(C)CN(CC(O)c1ccc(F)cc1)C(=O)c1cnsn1 (centres undefined) | -6.87%
COc1ccccc1C(=O)N1C[C@@H]2CCCCN(CC(N)=O)[C@@H]2C1 | -4.43%
Cc1ccc(O)c(CN2CCCCC2CCN2CCOCC2)c1 (centres undefined) | 4.25%
Cc1cc(-c2n[nH]c3c2CN(S(=O)(=O)c2ccsc2)CC3)c(C)o1 | -15.8%
CC(C)c1nc2n(n1)CC(NCC(=O)NCCC1=CCCCC1)CC2 (centres undefined) | -4.76%
COc1ccc(OC)c(CN2CCCCCC2c2cccs2)c1 (centres undefined) | -5%
CCC1=NOC(CNCc2cnc(-c3ccccc3C)s2)C1 (centres undefined) | -5.92%
Cc1ncncc1-c1ccnc(NC(C)C)n1 | -0.279%
Cc1ccc(CSc2nc(N)cc(NCCS(=O)(=O)N(C)C)n2)cc1 | 0.479%
CCc1nc(C)c(CN2CCOC(Cc3cccc4ccccc34)C2)[nH]1 (centres undefined) | -5.54%
c1ncc2c(n1)CN(Cc1cn3ccsc3n1)CC2 | 11.3%
Cc1nc2ncnn2c2ccn(-c3cccnc3O)c(=O)c12 | 15.9%
CC(=O)c1csc(-c2csc(Cn3ccc(=O)[nH]c3=O)n2)c1 | 5.39%
COc1ccc(CN2CCC3(CC2)CN(c2ccccn2)CCO3)cc1 | 2.87%

Compound | cytotoxicity at 10 µM
O=S(=O)(NCCN1CC=CC1)c1ccc(Cl)cc1 | -6.04%
CCCN(C(=O)CCS(=O)(=O)Cc1ccccc1)c1cccc(C)c1 | -2.67%
CN(Cc1cscn1)C(=O)C(c1ccccc1)N1CCSCC1 (centres undefined) | 9.26%
Cn1cc(CN2CCC(CCC(=O)NC3CC3)CC2)cn1 | 9.27%
COc1cc(F)ccc1N1CCN(Cc2nc(C)c(C)o2)CC1 | 10.7%
CN1CCN(Cc2ccc(-c3ccc(C(N)=O)cc3)nc2)CC1 | 5.58%
Cc1nc[nH]c1-c1nccn1CCN1CCCC1=O | -6.88%
COCC1CC2(CCN(Cc3cccnc3)CC2)CN1C(C)C (centres undefined) | -4.21%
CCOc1ccccc1CCn1cc2[nH]cccc-2c1=O | 13.6%
O=C(c1ccc2nncn2c1)N1CCCC1c1noc(C2CC2)n1 (centres undefined) | -7.11%
O=C1CCC2(CCN(Cc3ccsc3)CC2)N1Cc1ccccc1 | 0.552%
CN(CCC#N)C(=O)CN1CCCC1c1ccsc1 (centres undefined) | -5.26%
COc1ccc(CC(=O)N(C)C2CCN(C)C2=O)cc1F (centres undefined) | 0.0152%
CC(C)SCC(=O)N1CCc2c(nc(N(C)C)nc2N(C)C)C1 | 21.1%
Cc1ccccc1-c1cncc(C2CCN(C(=O)CN(C)C)CC2)n1 | 3.88%
Cc1nn(C)c(C)c1CC(=O)N1CCCC1Cn1cccn1 (centres undefined) | -14.8%
CNC(=O)c1cn2cc(-c3ccc(F)cc3)n(CC=C(C)C)c(=O)c2n1 | -52.2%
Cc1ccc(OCCSCCn2nc3ccccn3c2=O)cc1 | 7%
O=C(C1CC=CC1)N1CCC2(CC1)OCCO2 | 6.9%
COc1ccc(OC)c(CNCCc2cc(F)cc3c2OCOC3)c1 | -8.08%
CCN1C[C@@H]2CN(C(=O)C3CC=CC3)C[C@@H]2C1=O | 2.35%

Compound | cytotoxicity at 10 µM
CCSc1ccc(NC(=O)NC(C)c2c(C)noc2C)cn1 (centres undefined) | -3.69%
Cn1ccnc1CN1CCCN(C(=O)c2ccc3c(c2)COC3)CC1 | -10.9%
CC(C)c1nc(C2CCCN2Cc2ccncc2Cl)no1 (centres undefined) | -2.83%
Cc1ccc(N2CCCC(NCCS(C)(=O)=O)C2)nn1 (centres undefined) | -5.26%
CCc1cc(NC(=O)C(c2cccc(F)c2)N2CCOCC2)[nH]n1 (centres undefined) | -10.3%
O=C(c1cnccn1)N1CCCC2(CCN(c3ncccn3)C2)C1 (centres undefined) | 5.61%
Cc1noc(CN(C)C(=O)CCn2cnc3ccccc32)n1 | 10.1%
O=C(CN1CCCC1c1noc(C2CC2)n1)N1CCc2ccccc21 (centres undefined) | -5.86%
COc1cc(N2C[C@H]3CN(Cc4ccccn4)C[C@H]3C2)ncn1 | -96.3%
COc1cccc(NC(=O)NCC(Cc2cnn(C)c2)C(N)=O)c1 (centres undefined) | -6.52%
Cc1noc(C)c1C(=O)Nc1ccc2ncn(CC(C)C)c(=O)c2c1 | 8.75%
O=C(CCn1ccccc1=O)N1CCN(Cc2cccc(Cl)c2)CC1 | -1.97%
COCCN(C)C[C@@H]1CN(c2nnc(C(C)C)s2)C[C@@H]1CO | -2.35%
CC(Oc1ccccc1)C(=O)N1CCCN(Cc2nccn2C)CC1 (centres undefined) | 0.471%
CN(Cc1ccccn1)C1COC2(CCN(Cc3cccnc3)CC2)C1 (centres undefined) | -1.42%
CN1CCCC(c2cncc(C(=O)NCc3ccccc3Cl)n2)C1 (centres undefined) | -2.82%
CC(C)NC(=O)C1CCC2(CCN(c3ncccn3)CC2)CO1 (centres undefined) | 0.442%
CCn1nc(CC(C)C)cc1C(=O)NCC(F)(F)F | 21.3%
Cn1cnc2c1C(C(=O)N1CCCO1)N(C(=O)c1ccccc1)CC2 (centres undefined) | -0.234%
CCOC(=O)C1CCN(c2cc(C(=O)N3CCCCC3)nc(C)n2)CC1 | -4.17%
CC(=O)c1ccc(N2CCCC(CO)(CCOc3ccccc3)C2)nc1 (centres undefined) | 3.15%

Compound | cytotoxicity at 10 µM
OCCN(Cc1cccnc1)c1cnc2ccccc2n1 | 1.06%
CN(Cc1ccco1)C1CCC12CCN(C(=O)c1ccncc1)CC2 (centres undefined) | 2.82%
COc1cccc2ccn(CC(=O)NC(C)C)c12 | -37%
CC1(C)OCC2(CO1)CN(C(=O)c1ccccc1Cl)C2 | -4.21%
CCOCCC(=O)Nc1ccnn1-c1ccc(Cl)cc1 | -12.6%
CCSCCC(=O)NCc1cc2n(n1)CCN(C(=O)N(C)C)C2 | -5.38%
O=C(CCc1nccs1)N1CCCC(n2ccnc2)C1 (centres undefined) | -16%
c1csc(CN2CCC3(CC2)COCCN3CC2CC2)n1 | 5.53%
OCc1cc2ccccc2nc1NC1CC=CC1 | -56%
Cc1cnn(CC2CN(CC(=O)N3CCc4ccccc43)CCO2)c1 (centres undefined) | -0.77%
CC(C)(C)CN(CCC#N)C(=O)Cc1ccc(-n2cnnn2)cc1 | 1.18%
COc1ccc(C(C)NCc2scnc2C)cc1Cn1cccn1 (centres undefined) | -3.53%
O=C(c1cccc(Oc2ccccc2)c1)N1CCCC(O)(CO)CC1 (centres undefined) | -3.17%
CNC(=O)C(C)(C)CNC(=O)Nc1cc(C)ccn1 | 11.7%
Cn1ccnc1CN1CCCCC1Cn1cccn1 (centres undefined) | 5.94%
CCCN(Cc1ccccc1O)S(=O)(=O)C(C)CC (centres undefined) | 9.02%
Cc1nc(C2CCCN2CCCNS(C)(=O)=O)no1 (centres undefined) | -8.6%
Cc1cc(NC(=O)[C@H]2CCCCN2C(=O)OC(C)(C)C)no1 | -1.48%
O=C(COCC1CC[C@H]2[C@H](CCN2c2ncccn2)O1)N1CCCC1 (some centres undefined) | 1.27%
CCN(CC1CCOC1)C(=O)Nc1ccc(N2CCCC2)nc1 (centres undefined) | -7.1%
CCc1n[nH]c(=O)c(C(=O)N2CCOC3(CCCC3)C2)c1CC | 13.3%
